Results from PubChem BioAssay AID1040 (The Scripps Research Institute Molecular Screening Center, 2008).
Out of some 200,000 compounds screened, about 2,000 (1%) were called active. Shown is part of a subset that was picked to be rich in actives. Unmarked numbers belong to inactive results.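 How the source made its calls: active means inhibition above the campaign mean inhibition of all tested compounds plus 3 SD (cut at about 20% in these data); inactive means the rest.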

Biological target: Neuropeptide Y receptor type 1 (Homo sapiens) (UniProt P25929)
Assay: blockers of human neuropeptide Y Y1 receptor – cell-based, primary screen (AID 1040);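 further: 0% = DMSO wells given NPY plus isoproterenol and 100% = isoproterenol alone without NPY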
Conditions: HEK293-CNG Y1 cells, membrane potential fluorescence; at 3.6 µM; stronger effect = higher value; NPY at EC95, then isoproterenol
Summary of the method: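 Material: HEK293 Y1/CNG channel cell line | Also added: NPY (25 nM), isoproterenol (1 µM), Ro 20-1724 (25 µM) | Compound: One concentration, 3.6 µM, in 0.4% DMSO | Schedule: 3 h dye uptake, 1 h room-temperature compound, 45 min post-isoproterenol | Signal: Membrane-potential fluorescent dye readout | Read-out: % inhibition of NPY effect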

Chain of Neuropeptide Y receptor type 1 (Homo sapiens) (P25929 whole entry, looked up): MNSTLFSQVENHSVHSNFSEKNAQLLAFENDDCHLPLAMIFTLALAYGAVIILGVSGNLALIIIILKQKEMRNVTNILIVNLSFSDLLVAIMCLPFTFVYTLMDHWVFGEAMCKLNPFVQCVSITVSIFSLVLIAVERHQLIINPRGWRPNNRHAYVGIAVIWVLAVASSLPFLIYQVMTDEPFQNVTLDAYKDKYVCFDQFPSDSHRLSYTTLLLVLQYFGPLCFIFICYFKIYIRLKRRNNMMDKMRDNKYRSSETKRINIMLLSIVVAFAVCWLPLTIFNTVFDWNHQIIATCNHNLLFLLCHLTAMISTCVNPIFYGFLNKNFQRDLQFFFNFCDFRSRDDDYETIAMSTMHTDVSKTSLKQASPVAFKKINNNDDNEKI

Compound | inhibition
COc1ccc(/C=N/NC(=O)Cn2cc(C(F)(F)F)ccc2=O)cc1 | 0.12%
C=CCSc1nc2c(c(=O)[nH]1)C(C(C)C)C(C#N)=C(N)O2 (stereo not given) | 77.2% (active)
COC(=O)C1=C(C)N(c2ccc(C)cc2)/C(=C/c2ccc(O)cc2)C1=O | 2.2%
Cc1c(/C=N\NC(=O)c2cc3ccccc3o2)c2ccccc2n1C | 8.68%
O=C(c1cc(-c2ccc(O)cc2)on1)N1CCCc2ccccc21 | 25.5% (active)
Cn1c(-c2ccccc2)c[n+]2c1CCCCC2 | 6%
CCCc1[nH]nc2c1C(c1ccc(Br)s1)C(C#N)=C(N)O2 (stereo not given) | 68.6% (active)
Cc1ccc(S(=O)(=O)NCCSc2ccccc2)cc1[N+](=O)[O-] | 20.1%
CCc1cc2c(NC3CCCC3)ncnc2s1 | -1.37%
Nc1nonc1-c1nc2ccccc2n1Cc1ccc(F)cc1 | 33.9% (active)
CCC[C@@H]1C[C@@]1(CCC)[C@@H](NC(=O)c1ccccc1)c1ccc(C(=O)OC)cc1 | 6.57%
CCOC(=O)N1CCN(C(=S)Nc2ccc(C)cc2C)CC1 | 3.77%
CCC(=O)c1ccc(N2CCN(C(=O)c3cc([N+](=O)[O-])ccc3F)CC2)c(F)c1 | -2.39%
Cc1ccc(-n2nc3c(c2NC(=O)CCC2CCCCC2)CS(=O)C3)cc1 (stereo not given) | 8.28%
OC(COc1cccc(OCC(O)CN2CCCC2)c1)CN1CCCC1 (stereo not given) | 6.73%
Cc1ccccc1NC(=O)Cn1c(=O)n(CC2CCCO2)c(=O)c2ccccc21 (stereo not given) | 0.4%
O=C(C1CCCN1S(=O)(=O)c1ccc(Br)cc1)N1CCOCC1 (stereo not given) | -0.15%
Cc1cc(Oc2ccc(Cl)cc2)nc(SCC(=O)c2ccccc2)n1 | 44.4% (active)
Cc1ccc(/C=N/NC(=O)COc2ccccc2-c2ccccc2)cc1 | 22.8% (active)
COc1ccc2oc(=O)c(C(=O)N3CCCC3)cc2c1 | 1%
CCn1cc(C(=O)NCc2ccc3c(c2)OCO3)c2cc(OC)c(OC)cc2c1=O | 1.79%
COc1ccc(-c2cc(-c3ccc(N)cc3)nc(N)c2C#N)cc1OC | 7.06%
O=C(O)c1ccc(/C=N/NC(=S)NCc2ccccc2)cc1 | 4.72%

Compound | inhibition
O=C(O)/C(=C/c1cccnc1)NC(=O)c1ccccc1 | -1.58%
CC(Oc1ccc(Br)cc1Br)C(=O)NC1CCCC1 (stereo not given) | 7.12%
CCCCNC(=O)c1onc(CSc2cccc(OC)c2)c1C(=O)O | 28.4% (active)
COC(=O)c1cc(C(=O)CSc2nc(C)cc(C)n2)ccc1O | -2.7%
CCCOc1ccc(N/C=C/C(=O)C(C)(C)C)cc1 | -0.02%
NC(N)=N/N=C/c1ccc(OCc2ccc(Cl)cc2Cl)cc1 | 22.1% (active)
O=C1Nc2cc(Cl)c(Cl)cc2N(O)N1c1ccccc1Cl | 1.81%
Cc1c(Cl)c([N+](=O)[O-])nn1CCCC(=O)NC(C)c1ccccc1 (stereo not given) | 1.69%
COc1ccccc1NC(=O)CCCc1c[nH]c2ccccc12 | 11.1%
Cc1ccc2nc(-c3ccccn3)cc(C(=O)Nc3ccc4c(c3)OCO4)c2c1 | 31.6% (active)
c1cncc(-c2nnc3n2C2(CCCCC2)Cc2ccccc2-3)c1 | 1.15%
COC(=O)c1ccc(C2C(Oc3ccccc3C)C(=O)N2CCc2ccc(OC)c(OC)c2)cc1 (stereo not given) | 8.91%
O=C(NCC1CCCO1)c1ccc2ccccc2n1 (stereo not given) | 2.64%
OCC1(Cc2ccccc2)CCN(Cc2cc3ccccc3o2)CC1 | 9.75%
COc1ccc(Cc2nnc(N/N=C/c3ccccc3O)[nH]c2=O)cc1OC | 7.54%
CC(=O)Nc1ccc(NC(=O)C(C)OC(=O)c2ccccc2C(=O)c2ccc(Cl)c([N+](=O)[O-])c2)cc1 (stereo not given) | 0.15%
N#Cc1cnn2cc(CCN3CCOCC3)c(-c3ccc(F)cc3)nc12 | -1.23%
COc1ccc(CN(CC(=O)NC2CCCC2)C(=O)CCC(=O)Nc2cc(C)on2)cc1 | 1.61%
Cc1cc2nc(-c3ccc(NC(=O)c4cccnc4)cc3)oc2cc1C | 29.8% (active)
O=C(/C=C/c1ccccc1)Nc1nnc(SCC(=O)c2ccc3ccccc3c2)s1 | -1.51%
CCc1ccccc1NC(=O)CN(C)C(=O)COc1ccc(C)nc1[N+](=O)[O-] | -0.59%
O=S(=O)(O)c1nc2ccccc2n1Cc1ccc(Cl)cc1 | 21.2% (active)
N=c1n(CCc2ccccc2)c2ccccc2n1Cc1ccccc1F | 24.2% (active)

Compound | inhibition
CCCS(=O)(=O)N1CCC(CCOc2ccccc2)(C(=O)OCC)CC1 | 6.41%
c1ccc(Nc2nc(N3CCOCC3)c3ccccc3n2)cc1 | 3.28%
COc1cc(OC)c(NC(=O)c2ccc(Br)o2)cc1Cl | 0%
COc1ccc2c3c(c(=O)oc2c1OCC(=O)C(C)(C)C)CCCC3 | 10.2%
COc1ccc(-c2oc3ncn(Cc4ccco4)c(=N)c3c2-c2ccc(OC)cc2)cc1 | 31.4% (active)
COc1ccccc1Nc1ncnc2c1oc1ccccc12 | 21.3% (active)
COc1ccc(Sc2nc(-c3ccccc3)ncc2OC)cc1 | 3.64%
COc1ccc(OC)c(CNC(=O)C2CCCN(c3nc4ccccc4o3)C2)c1 (stereo not given) | 7.8%
CCC1CCCCN1C(=O)CSc1nc2c(c(=O)n(C)c(=O)n2C)n1C (stereo not given) | 4.16%
Cc1ccc(S(=O)(=O)N2CCOCC2)cc1C(=O)NC(=S)N(Cc1ccccc1)C(C)C | 1.17%
COc1ccccc1C1C2=C(COC2=O)Nc2cc3c(cc21)OCO3 (stereo not given) | 36.2% (active)
CC(C)(C)NCc1cc(Br)ccc1OC1CCCC1 | 37.7% (active)
O=C(NCc1ccco1)c1nn2cccnc2c1Cl | 1.08%
CCN1CCN(c2c(Cl)cccc2NC(=O)c2ccc(Br)o2)CC1 | 23.8% (active)
Cc1ccc2nc(-c3ccncc3)cc(C(=O)Nc3ccc4c(c3)OCCO4)c2c1 | 4.85%
CCCCN(CC)C(=O)c1ccc2c(c1)OCO2 | -2.36%
O=S(=O)(O)c1nc2ccccc2n1Cc1ccc(Cl)cc1Cl | -2.49%
Cc1c(NC(=S)NC(=O)CCc2ccccc2)c(=O)n(-c2ccccc2)n1C | 4.67%
COc1ccc(-c2nn(-c3ccccc3)cc2CN2CCCO2)c(F)c1 | 3.17%
Cc1cccc(NC(=S)Nc2ccc(Cl)c(Cl)c2)c1 | 1.7%
Cc1cnc(C(=O)OCC(=O)NCCCc2ccccc2)cn1 | 2.73%
Cc1ccc(OCC(=O)NC(C)c2ccccc2)c([N+](=O)[O-])n1 (stereo not given) | 19.9%
Cc1ccc(CNC(=O)C2CCCN(S(C)(=O)=O)C2)cc1 (stereo not given) | 0.15%

Compound | inhibition
O=C(CC(Cc1ccccc1)C(=O)O)NCCc1ccc2c(c1)OCO2 (stereo not given) | 8.49%
O=C(NCCCN1CCOCC1)c1ccccc1NS(=O)(=O)c1ccc(F)cc1 | 5.43%
COc1ccc(-n2cnc3cc(NCc4ccco4)ccc32)cc1 | -4.2%
O=C(COc1cccc(F)c1)Oc1ccc(C(=O)c2ccccc2)cc1 | 2.24%
O=C(Nc1ccc2ccccc2c1)/C(=C/c1cccc(Br)c1)NC(=O)c1ccco1 | 7.08%
COC(=O)c1ccc(CSc2ccccc2C)o1 | -3.04%
O=C(Nc1ccc(NC(=O)c2ccco2)c(Cl)c1)c1cccc([N+](=O)[O-])c1 | 0.59%
O=C(CCC(=O)OCc1ccc(Cl)cc1)Nc1ccccc1 | -2.82%
COc1ccc(CS(=O)/C(Cl)=C(/Cl)C(=O)Nc2ccc(OC)nc2)cc1 (stereo not given) | 11.2%
CCOc1cccc(SCc2noc(C(=O)NC(C)C)c2C(=O)O)c1 | 11%
Cc1cc(SCC(=O)c2ccccc2)nc(SCC(=O)c2ccccc2)n1 | 18.3%
Cc1cccc(OCCC(=O)Nc2cc(S(=O)(=O)N3CCCCC3)ccc2N2CCOCC2)c1 | 2.92%
Cc1ccc(C(=O)N/C(=C/c2cccs2)C(=O)N2CCCCC2)cc1 | 0.27%
COC(=O)c1ccc(COC(=O)c2cnccn2)cc1 | -0.5%
Cc1ccc(N2C(=O)C3N=NN(CC(=O)N4N=C(c5cccc6ccccc56)CC4c4ccccc4)C3C2=O)cc1 (stereo not given) | 20.5% (active)
COc1cc(CNC2CCCCC2)c(Br)cc1OC1CCCC1 | -5.34%
Cc1ccc(-c2nnc(SCC(=O)N/N=C/c3cccs3)n2-c2ccc(C)cc2)cc1 | 0.85%
Cc1ccc(-n2nc3cc(C)c(NC(=O)c4cccnc4)cc3n2)cc1 | -4.27%
CS(=O)(=O)N(CC(=O)N1CCCC1)Cc1ccccc1 | 1.29%
Cc1ccc(O)c(CCc2ccccc2)n1 | 1.07%
CC(C)N(C(=O)CSc1nc(COc2ccccc2)nc2ccccc12)C(C)C | 3.31%
